Test results published in ChEMBL document CHEMBL1124223, “1-Substituted 7-[3-[(ethylamino)methyl]-1-pyrrolidinyl]-6,8- difluoro-1,4-dihydro-4-oxo-3-quinolinecarboxylic acids. New quantitative structure-activity relationships at N1 for the quinolone antibacterials” (1988).
In brackets after ≈: the same amount, converted by molar mass.

How the values were obtained:
Escherichia coli [1] = test: Potency against Escherichia coli (H560); type: functional
Escherichia coli [2] = test: Potency against Gram-negative mean; type: functional
Escherichia coli [3] = test: Minimum inhibitory concentration against Escherichia coli (H560); type: functional
Procedure, shortened: (§1)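 MICs were determined by standard microtitration against a panel of 11 bacterial strains. Aqueous stock solutions were prepared with 0.1 N sodium or potassium hydroxide.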

Escherichia coli [4] = test: Minimum inhibitory concentration against Escherichia coli (vogel); type: functional; procedure, shortened: as §1
Enterobacter cloacae = test: Minimum inhibitory concentration against Enterobacter cloacae. (MA2446).; type: functional
Klebsiella pneumoniae = test: Minimum inhibitory concentration against Klebsiella pneumoniae (MGH-2); type: functional; procedure, shortened: as §1
Mus musculus [5] = test: In vivo activity against Pseudomonas aeruginosa (po); type: functional; conditions: read-out: PD50
Procedure, shortened: (§2)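 Median protective dose (PD50, mg/kg) measured in acute, lethal, systemic infections in female Charles River CD-1 mice. A single dose of compound was given at the time of bacterial challenge. Aqueous stock solutions were made with 0.1 N sodium or potassium hydroxide.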

Mus musculus [6] = test: In vivo activity against Pseudomonas aeruginosa (sc); type: functional; conditions: read-out: PD50; procedure, shortened: as §2
Mus musculus [7] = test: In vivo activity against Streptococcus pneumoniae (po); type: functional; conditions: read-out: PD50; procedure, shortened: as §2
Mus musculus [8] = test: In vivo activity against Streptococcus pneumoniae (sc); type: functional; conditions: read-out: PD50; procedure, shortened: as §2
Mus musculus [9] = test: In vivo activity against Streptococcus pyogenes (po); type: functional; conditions: read-out: PD50; procedure, shortened: as §2
Mus musculus [10] = test: In vivo activity against Streptococcus pyogenes (sc); type: functional; conditions: read-out: PD50; procedure, shortened: as §2
Mus musculus [11] = test: In vivo activity against Escherichia coli (po); type: functional; conditions: read-out: PD50; procedure, shortened: as §2
Pseudomonas aeruginosa = test: Minimum inhibitory concentration against Pseudomonas aeruginosa. (UI-18); type: functional; procedure, shortened: as §1
Providencia rettgeri = test: Minimum inhibitory concentration against Providencia rettgeri. (M1771); type: functional; procedure, shortened: as §1
Streptococcus pyogenes = test: Minimum inhibitory concentration against Streptococcus pyogenes (C203).; type: functional; procedure, shortened: as §1
Staphylococcus aureus [12] = test: Minimum inhibitory concentration against Staphylococcus aureus (H-228).; type: functional; procedure, shortened: as §1
Staphylococcus aureus [13] = test: Minimum inhibitory concentration against Staphylococcus aureus (UC76).; type: functional; procedure, shortened: as §1
Streptococcus pneumoniae = test: Minimum inhibitory concentration against Streptococcus pneumoniae (SV-1).; type: functional; procedure, shortened: as §1
Enterobacter [14] = test: Minimum inhibitory concentration against gram-negative enterobacteriaceae.; type: functional
Procedure, shortened: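 This value is the geometric mean of microtitration MICs for the Gram-negative Enterobacteriaceae strains in the 11-organism panel. Aqueous stocks were prepared in 0.1 N sodium or potassium hydroxide.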

Mus musculus [15] = test: In vivo activity against Escherichia coli (sc); type: functional; conditions: read-out: PD50; procedure, shortened: as §2
Enterococcus faecalis = test: Minimum inhibitory concentration against Streptococcus faecalis (MGH-2).; type: functional; procedure, shortened: as §1
Enterobacter [16] = test: Minimum inhibitory concentration as geometric mean calculated for the gram-negative enterobacteriaceae.; type: functional
Procedure, shortened: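 MICs were determined by standard microtitration. The value is the geometric mean of the MICs across the Gram-negative Enterobacteriaceae strains in the test panel.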

[17] = molecular target: DNA gyrase (Escherichia coli) (UniProt P0AES6+P0AES4); test: Concentration required for 50% inhibition of gyrase.; type: protein-complex assay
Procedure, shortened: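 DNA gyrase inhibition: the drug concentration (µg/mL) giving 50% inhibition (I50) was recorded, along with the lowest concentration inducing gyrase-mediated DNA cleavage. Data come from duplicate experiments with ±50% reproducibility.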

SMILES | MIC (Escherichia coli [3]) | MIC (Escherichia coli [4]) | MIC (Enterobacter cloacae) | MIC (Klebsiella pneumoniae) | ED50 (Mus musculus [5]) | ED50 (Mus musculus [6]) | ED50 (Mus musculus [7]) | ED50 (Mus musculus [8]) | ED50 (Mus musculus [9]) | ED50 (Mus musculus [10]) | ED50 (Mus musculus [11]) | MIC (Pseudomonas aeruginosa) | MIC (Providencia rettgeri) | MIC (Streptococcus pyogenes) | MIC (Staphylococcus aureus [12]) | MIC (Staphylococcus aureus [13]) | MIC (Streptococcus pneumoniae) | MIC (Enterobacter [14]) | ED50 (Mus musculus [15]) | MIC (Enterococcus faecalis) | also measured
CCNCC1CCN(c2c(F)cc3c(=O)c(C(=O)O)cn(CC)c3c2F)C1 (configuration not stated) [MERAFLOXACIN] | 0.1 µg/mL (≈ 0.264 µM) | 0.1 µg/mL (≈ 0.264 µM) | 0.2 µg/mL (≈ 0.527 µM) | 0.2 µg/mL (≈ 0.527 µM) | > 200 mg/kg | 76 mg/kg | 20 mg/kg | 4 mg/kg | 9 mg/kg | 3 mg/kg | 12 mg/kg | 1.6 µg/mL (≈ 4.22 µM) | 0.4 µg/mL (≈ 1.05 µM) | 0.1 µg/mL (≈ 0.264 µM) | 0.1 µg/mL (≈ 0.264 µM) | 0.05 µg/mL (≈ 0.132 µM) | 0.1 µg/mL (≈ 0.264 µM) | 0.17 µg/mL (≈ 0.448 µM) | 2 mg/kg | 0.1 µg/mL (≈ 0.264 µM) | Log (Escherichia coli [1]): 6.59 1/M MIC; Log (Escherichia coli [2]): 6.35 1/M MIC
CCn1cc(C(=O)O)c(=O)c2cc(F)c(N3CCNCC3)cc21 [NORFLOXACIN] | 0.1 µg/mL (≈ 0.313 µM) | 0.025 µg/mL (≈ 0.0783 µM) | 0.1 µg/mL (≈ 0.313 µM) | 0.05 µg/mL (≈ 0.157 µM) | 76 mg/kg | 11 mg/kg | > 100 mg/kg | > 100 mg/kg | > 100 mg/kg | 45 mg/kg | 4 mg/kg | 0.2 µg/mL (≈ 0.626 µM) | 0.05 µg/mL (≈ 0.157 µM) | 0.8 µg/mL (≈ 2.51 µM) | 0.8 µg/mL (≈ 2.51 µM) | 0.05 µg/mL (≈ 0.157 µM) | 1.6 µg/mL (≈ 5.01 µM) | – | 0.6 mg/kg | 1.6 µg/mL (≈ 5.01 µM) | MIC (Enterobacter [16]): 0.06 µg/mL (≈ 0.188 µM)
CN1CCN(c2cc3c(cc2F)c(=O)c(C(=O)O)cn3-c2ccc(F)cc2)CC1 [DIFLOXACIN] | 0.05 µg/mL (≈ 0.125 µM) | 0.4 µg/mL (≈ 1 µM) | 0.8 µg/mL (≈ 2 µM) | 0.4 µg/mL (≈ 1 µM) | 14 mg/kg | 14 mg/kg | 16 mg/kg | 13 mg/kg | 7 mg/kg | 7 mg/kg | 2 mg/kg | 0.8 µg/mL (≈ 2 µM) | 1.6 µg/mL (≈ 4.01 µM) | 1.6 µg/mL (≈ 4.01 µM) | 1.6 µg/mL (≈ 4.01 µM) | 0.4 µg/mL (≈ 1 µM) | 1.6 µg/mL (≈ 4.01 µM) | 0.4 µg/mL (≈ 1 µM) | 2 mg/kg | 3.1 µg/mL (≈ 7.76 µM) | –
CCNCC1CCN(c2c(F)cc3c(=O)c(C(=O)O)cn(C4CC4)c3c2F)C1 (configuration not stated) [PD-117558] | 0.013 µg/mL (≈ 0.0332 µM) | 0.05 µg/mL (≈ 0.128 µM) | 0.1 µg/mL (≈ 0.255 µM) | 0.05 µg/mL (≈ 0.128 µM) | 40 mg/kg | 13 mg/kg | 3 mg/kg | 2 mg/kg | 2 mg/kg | 0.5 mg/kg | 4 mg/kg | 0.4 µg/mL (≈ 1.02 µM) | 0.2 µg/mL (≈ 0.511 µM) | 0.025 µg/mL (≈ 0.0639 µM) | 0.05 µg/mL (≈ 0.128 µM) | 0.006 µg/mL (≈ 0.0153 µM) | 0.025 µg/mL (≈ 0.0639 µM) | 0.06 µg/mL (≈ 0.153 µM) | 1 mg/kg | 0.025 µg/mL (≈ 0.0639 µM) | IC50 [17]: 1.4 µg/mL (≈ 3.58 µM)
O=C(O)c1cn(C2CC2)c2cc(N3CCNCC3)c(F)cc2c1=O [CIPROFLOXACIN] | 0.025 µg/mL (≈ 0.0754 µM) | – | – | 0.1 µg/mL (≈ 0.302 µM) | 25 mg/kg | 5 mg/kg | > 100 mg/kg | 29 mg/kg | > 100 mg/kg | 20 mg/kg | 1 mg/kg | 0.4 µg/mL (≈ 1.21 µM) | 0.1 µg/mL (≈ 0.302 µM) | 0.8 µg/mL (≈ 2.41 µM) | 3.1 µg/mL (≈ 9.36 µM) | 0.2 µg/mL (≈ 0.604 µM) | 1.6 µg/mL (≈ 4.83 µM) | 0.06 µg/mL (≈ 0.181 µM) | 0.3 mg/kg | 0.8 µg/mL (≈ 2.41 µM) | –
CCNCC1CCN(c2c(F)cc3c(=O)c(C(=O)O)cn(C4CCC4)c3c2F)C1 (configuration not stated) | 0.1 µg/mL (≈ 0.247 µM) | 0.2 µg/mL (≈ 0.493 µM) | 0.4 µg/mL (≈ 0.987 µM) | 0.4 µg/mL (≈ 0.987 µM) | – | – | – | – | – | – | – | 3.1 µg/mL (≈ 7.65 µM) | 3.1 µg/mL (≈ 7.65 µM) | 0.2 µg/mL (≈ 0.493 µM) | 0.1 µg/mL (≈ 0.247 µM) | 0.05 µg/mL (≈ 0.123 µM) | 0.1 µg/mL (≈ 0.247 µM) | 0.4 µg/mL (≈ 0.987 µM) | – | 0.2 µg/mL (≈ 0.493 µM) | IC50 [17]: 26 µg/mL (≈ 64.1 µM)
CCNCC1CCN(c2c(F)cc3c(=O)c(C(=O)O)cn(CC(F)(F)F)c3c2F)C1 (configuration not stated) | 0.4 µg/mL (≈ 0.923 µM) | 0.8 µg/mL (≈ 1.85 µM) | 1.6 µg/mL (≈ 3.69 µM) | 0.8 µg/mL (≈ 1.85 µM) | – | – | – | – | – | – | – | 6.3 µg/mL (≈ 14.5 µM) | 3.1 µg/mL (≈ 7.15 µM) | 0.4 µg/mL (≈ 0.923 µM) | 0.4 µg/mL (≈ 0.923 µM) | 0.1 µg/mL (≈ 0.231 µM) | 0.4 µg/mL (≈ 0.923 µM) | 1.05 µg/mL (≈ 2.42 µM) | – | 0.2 µg/mL (≈ 0.461 µM) | IC50 [17]: 26 µg/mL (≈ 60 µM)
